Activity calls are given as the source filed them. The rule behind the calls is not given here.
Assays:
RAW264.7 [1] = assay: Anti-inflammatory activity against LPS-stimulated mouse RAW264.7 cells assessed as reduction in TNF-alpha expression of M1 macrophages at 100 to 500 nM incubated for 48 hrs in presence of LPS by flow cytometry; format: functional, cell-based; conditions: dose 100-500 nM
Outline: (§1)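 RAW 264.7 cells in DMEM with 10% heat-inactivated FBS at 37 °C, 5% CO2, subcultured at 70–80% confluence. Seeded at 1 × 10^6 cells/mL in medium with 1 μg/mL LPS, with compound at final 100 nM or 500 nM. After 48 h, M1 differentiation and TNF-α are read by flow cytometry.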

RAW264.7 [2] = assay: Anti-inflammatory activity against LPS-stimulated mouse RAW264.7 cells assessed as proportion of polarized M1 macrophages at 100 nM incubated for 48 hrs in presence of LPS by flow cytometry (reference value: 90.3%); format: functional; outline: as §1
[3] = target: T1, Immunity-related GTPase family M protein 1 (Mus musculus) (UniProt Q60766); assay: Binding affinity to IRGM in LPS-stimulated mouse RAW264.7 cells at 100 uM preincubated with LPS for 48 hrs followed by incubation with compound for 3 hrs by immunoblot analysis; format: cell-based
T1 sequence (whole entry): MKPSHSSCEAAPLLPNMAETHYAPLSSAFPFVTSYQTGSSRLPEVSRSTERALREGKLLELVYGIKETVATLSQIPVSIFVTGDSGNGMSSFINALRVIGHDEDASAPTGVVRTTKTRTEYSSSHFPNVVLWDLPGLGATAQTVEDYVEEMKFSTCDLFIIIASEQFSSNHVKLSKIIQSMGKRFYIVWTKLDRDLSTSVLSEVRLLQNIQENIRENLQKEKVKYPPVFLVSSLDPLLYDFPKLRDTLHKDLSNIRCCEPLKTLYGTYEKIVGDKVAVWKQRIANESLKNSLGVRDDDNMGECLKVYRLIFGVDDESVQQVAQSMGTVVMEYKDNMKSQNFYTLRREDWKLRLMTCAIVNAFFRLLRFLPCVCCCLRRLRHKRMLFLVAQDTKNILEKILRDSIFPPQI
Outline: (§2)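 Lysates of LPS-polarized (1 μg/mL, 48 h) RAW 264.7 cells at 2 mg/mL, incubated 3 h at room temperature with 100 μM probe 10 plus competitor at 10–100 μM. Then UV 365 nm crosslinking, click with biotin-azide, streptavidin pull-down, and immunoblotting for IRGM.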

[4] = target: T2, Immunity-related GTPase family M protein (Homo sapiens) (UniProt A1A4Y4); assay: Binding affinity to IRGM (unknown origin) assessed as protection of protein from temperature-dependent denaturation at 100 uM by CETSA analysis
T2 sequence (whole entry): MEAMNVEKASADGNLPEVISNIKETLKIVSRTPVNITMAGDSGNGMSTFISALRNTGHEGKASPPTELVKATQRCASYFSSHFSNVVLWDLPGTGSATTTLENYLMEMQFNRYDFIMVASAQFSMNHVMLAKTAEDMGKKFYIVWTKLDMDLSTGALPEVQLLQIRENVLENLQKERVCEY

CD4+ve Th [5] = assay: Inhibition of cytokine storm in ConA/1L-12-stimulated C57BL/6 mouse CD4+ T-lymphocytes assessed as reduction in Th2 cell differentiation by measuring proportion of CD4+IL4-negative cells at 500 nM incubated for 48 hrs by flow cytometry (reference value: 32.4%); format: functional; parameters: scale not given: the % may be the effect or the level left
Outline: (§3)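 Splenocytes from C57BL/6 mice after erythrocyte lysis, filtration and counting. Cultured in complete medium with ConA and IL-2 under Th1, Th2 or Th17 differentiation conditions with compound for 48 h. Then PMA, ionomycin and GolgiStop (1:1000) for 4 h. CD4 and intracellular cytokines stained and read by flow cytometry.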

RAW264.7 [6] = assay: Anti-inflammatory activity against LPS-stimulated mouse RAW264.7 cells assessed as proportion of polarized M1 macrophages at 500 nM incubated for 48 hrs in presence of LPS by flow cytometry (reference value: 90.3%); format: functional; outline: as §1
Mus musculus [7] = assay: Anti-inflammatory activity against CLP-induced sepsis C57BL/6J mouse model assessed as proportion of M1 macrophages at 100 mg/kg by flow cytometry (reference value: 98.4%); format: functional
[8] = Inhibition of cytokine storm in CLP-induced sepsis C57BL/6J mouse model assessed as reduction in Th17 cell differentiation by measuring CD4+IL17A-negative cells at 100 mg/kg by flow cytometry (reference value: 50.2%); format: functional; parameters: scale not given: the % may be the effect or the level left
Mus musculus [9] = assay: Anti-inflammatory activity against CLP-induced sepsis C57BL/6J mouse model assessed as proportion of Tr1 cells producing IL-10 at 100 mg/kg by flow cytometry (reference value: 24.5%); format: functional
[10] = target: T2, Immunity-related GTPase family M protein (Homo sapiens); assay: Binding affinity to IRGM (unknown origin) assessed as protection of protein from pronase proteolysis by DARTS analysis; conditions: dose 1-100 µM, DDE = dose-dependent effect
Outline: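 DARTS: samples treated with compound at 1–100 μM, then digested with pronase; IRGM detected by immunoblot.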

Mus musculus [11] = assay: Anti-inflammatory activity against CLP-induced sepsis C57BL/6J mouse model assessed as proportion of neutrophils at 100 mg/kg by flow cytometry (reference value: 6.6%); format: functional
Mus musculus [12] = assay: Anti-inflammatory activity against CLP-induced sepsis C57BL/6J mouse model assessed as proportion of Foxp3-positive Treg cells at 100 mg/kg by flow cytometry (reference value: 2.08%); format: functional
CD4+ve Th [13] = assay: Cytotoxicity against C57BL/6 mouse CD4+ T-lymphocytes at 500 nM measured upto 48 hrs; format: toxicity, cell-based; conditions: 0.5 µM
CD4+ve Th [14] = assay: Inhibition of cytokine storm in ConA/1L-12-stimulated C57BL/6 mouse CD4+ T-lymphocytes assessed as reduction in Th17 cell differentiation by measuring proportion of CD4+IL17A-negative cells at 500 nM incubated for 48 hrs by flow cytometry (reference value: 31.6%); format: functional; parameters: scale not given: the % may be the effect or the level left; outline: as §3
[15] = target: T2, Immunity-related GTPase family M protein (Homo sapiens); assay: Binding affinity to IRGM (unknown origin) by gene ontology analysis
[16] = Inhibition of cytokine storm in CLP-induced sepsis C57BL/6J mouse model assessed as reduction in Th17 cell differentiation by measuring CD4+IL17A-positive cells at 100 mg/kg by flow cytometry (reference value: 49.8%); format: functional; parameters: scale not given: the % may be the effect or the level left
[17] = Inhibition of cytokine storm in CLP-induced sepsis C57BL/6J mouse model assessed as disruption of Th1 and Th2 cells imbalance by measuring CD4+IL4-negative cells at 100 mg/kg by flow cytometry (reference value: 95.3%); format: functional; parameters: scale not given: the % may be the effect or the level left
[18] = Inhibition of cytokine storm in CLP-induced sepsis C57BL/6J mouse model assessed as disruption of Th1 and Th2 cells imbalance by measuring CD4+IFNgamma-positive cells at 100 mg/kg by flow cytometry (reference value: 73.7%); format: functional; parameters: scale not given: the % may be the effect or the level left
CD4+ve Th [19] = assay: Inhibition of cytokine storm in ConA/1L-12-stimulated C57BL/6 mouse CD4+ T-lymphocytes assessed as reduction in Th1 cell differentiation by measuring proportion of CD4+IFNgamma-positive cells at 500 nM incubated for 48 hrs by flow cytometry (reference value: 69%); format: functional; parameters: scale not given: the % may be the effect or the level left; outline: as §3
[20] = Inhibition of cytokine storm in CLP-induced sepsis C57BL/6J mouse model assessed as disruption of Th1 and Th2 cells imbalance by measuring CD4+IFNgamma-negative cells at 100 mg/kg by flow cytometry (reference value: 26.3%); format: functional; parameters: scale not given: the % may be the effect or the level left
[21] = target: T1, Immunity-related GTPase family M protein 1 (Mus musculus); assay: Binding affinity to IRGM in LPS-stimulated mouse RAW264.7 cells by competitive pull down based immunoblot analysis; format: cell-based; conditions: dose 10-100 µM, DDE = dose-dependent effect; outline: as §2
RAW264.7 [22] = assay: Anti-inflammatory activity against LPS-stimulated mouse RAW264.7 cells assessed as reduction in M1 polarization of macrophages at 100 to 500 nM incubated for 48 hrs in presence of LPS by flow cytometry; format: functional, cell-based; conditions: dose 100-500 nM; outline: as §1
RAW264.7 [23] = assay: Anti-inflammatory activity against LPS-stimulated mouse RAW264.7 cells assessed as TNF-alpha expression of M1 macrophages at 100 nM incubated for 48 hrs in presence of LPS by flow cytometry (reference value: 82.1%); format: functional; outline: as §1
RAW264.7 [24] = assay: Anti-inflammatory activity against LPS-stimulated mouse RAW264.7 cells assessed as TNF-alpha expression of M1 macrophages at 500 nM incubated for 48 hrs in presence of LPS by flow cytometry (reference value: 82.1%); format: functional; outline: as §1
CD4+ve Th [25] = assay: Inhibition of cytokine storm in ConA/1L-12-stimulated C57BL/6 mouse CD4+ T-lymphocytes assessed as reduction in Th2 cell differentiation by measuring proportion of CD4+IL4-positive cells at 500 nM incubated for 48 hrs by flow cytometry (reference value: 67.6%); format: functional; parameters: scale not given: the % may be the effect or the level left; outline: as §3
Mus musculus [26] = assay: Anti-inflammatory activity against CLP-induced sepsis C57BL/6J mouse model assessed as reduction in edema and hepatocyte necrosis at 100 mg/kg by Hematoxylin and eosin staining based analysis; format: functional, organism-based
Outline: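 Liver tissue from CLP-septic C57BL/6J male mice (8–10 wk), stained with H&E and examined for edema and hepatocyte necrosis.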

CD4+ve Th [27] = assay: Inhibition of cytokine storm in ConA/1L-12-stimulated C57BL/6 mouse CD4+ T-lymphocytes assessed as reduction in Th17 cell differentiation by measuring proportion of CD4+IL17A-positive cells at 500 nM incubated for 48 hrs by flow cytometry (reference value: 68.4%); format: functional; parameters: scale not given: the % may be the effect or the level left; outline: as §3
CD4+ve Th [28] = assay: Inhibition of cytokine storm in ConA/1L-12-stimulated C57BL/6 mouse CD4+ T-lymphocytes assessed as reduction in Th1 cell differentiation by measuring proportion of CD4+IFNgamma-negative cells at 500 nM incubated for 48 hrs by flow cytometry (reference value: 31%); format: functional; parameters: scale not given: the % may be the effect or the level left; outline: as §3
[29] = Inhibition of cytokine storm in CLP-induced sepsis C57BL/6J mouse model assessed as disruption of Th1 and Th2 cells imbalance by measuring CD4+IL4-positive cells at 100 mg/kg by flow cytometry (reference value: 4.69%); format: functional; parameters: scale not given: the % may be the effect or the level left
[30] = target: T1, Immunity-related GTPase family M protein 1 (Mus musculus); assay: Binding affinity to IRGM in LPS-stimulated mouse RAW264.7 cells at 100 uM preincubated with LPS for 48 hrs followed by incubation with compound for 3 hrs by SILAC-pull down based analysis; format: cell-based
Outline: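 RAW 264.7 cells were SILAC heavy- or light-labeled and polarized with 1 μg/mL LPS for 48 h. Lysates at 2 mg/mL in PBS: heavy with probe 10 (100 μM), light with 100 μM competitor, 3 h at room temperature. Then 365 nm UV at 4 °C and click with biotin-azide (final 500 μM) and Cu+ (final 1 mM) for 3 h. Acetone precipitation, streptavidin bead capture, SDS-PAGE and MS; Heavy/Light ratios by MaxQuant.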

Compound | Activity (RAW264.7 [1]) | Activity (RAW264.7 [2]) | Activity (CD4+ve Th [5]) | Activity (RAW264.7 [6]) | Activity (CD4+ve Th [13]) | Activity (CD4+ve Th [14]) | Activity (CD4+ve Th [19]) | Activity (RAW264.7 [22]) | Activity (RAW264.7 [23]) | Activity (RAW264.7 [24]) | Activity (CD4+ve Th [25]) | Activity (CD4+ve Th [27]) | Activity (CD4+ve Th [28]) | other results
C=CCc1cc2c(cc1O)O[C@H](c1ccc(OC)c(OC)c1)[C@H]2C | Active | 82.9% | 64.9% | 83.2% | Non-Toxic | 57.7% | 42.8% | Active | 19.5% | 22.8% | 35.1% | 42.3% | 57.2% | Activity [3]: Active; Activity [4]: Active; Activity (Mus musculus [7]): 71.3%; Activity [8]: 82.5%; Activity (Mus musculus [9]): 11.2%; Activity [10]: Dde; Activity (Mus musculus [11]): 1.09%; Activity (Mus musculus [12]): 0.53%; Activity [15]: Active; Activity [16]: 17.5%; Activity [17]: 98.5%; Activity [18]: 11.3%; Activity [20]: 88.7%; Activity [21]: Dde; Activity (Mus musculus [26]): Active; Activity [29]: 1.53%; Activity [30]: Active
C=CCOc1cccc(OC/C=C/c2ccc(OC)c(OC)c2)c1 | Active |  | 85.2% |  | Non-Toxic | 76.1% | 25.6% | Active |  |  | 14.8% | 23.9% | 74.4% | 
C=CCC1=C[C@]2(OC)C(=CC1=O)O[C@H](c1ccc(OC)c(OC)c1)[C@H]2C | Active |  | 85.7% |  | Non-Toxic | 78.6% | 24.3% |  |  |  | 14.3% | 21.4% | 75.7% | 
C[C@]12CCC(=O)C=C1CC[C@@H]1[C@@H]2[C@@H](O)C[C@@]2(C)[C@H]1CC[C@]2(O)C(=O)CO | Active |  |  |  |  |  |  |  |  |  |  |  |  | 
C#CCCC1(CCOc2cc3c(cc2CC=C)[C@H](C)[C@@H](c2ccc(OC)c(OC)c2)O3)N=N1 |  | 81.8% |  | 82.6% |  |  |  |  | 28.9% | 26.6% |  |  |  | 
COc1ccc(/C=C/COc2cccc(O)c2)cc1OC | Active |  | 76% |  | Non-Toxic | 74.1% | 25.1% |  |  |  | 24% | 25.9% | 74.9% | 

From ChEMBL document CHEMBL5108029, “SILAC-based chemoproteomics reveals a neoligan analogue as an anti-inflammatory agent targeting IRGM to ameliorate cytokine storm” (Eur J Med Chem, 2022)
